# Bioassay records (PubChem BioAssay)
# hERG protect: hERG (human) protection from proarrhythmic block | Q12809 | activation (rescue from dofetilide block), less the hit threshold, % at 10 µM | 310,000 tested, 0.51% active | CHO-hERG, FluxOR thallium flux, dofetilide IC70 present;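 active means activation above the mean of controls blocked by dofetilide plus 5 SD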;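 further: thallium influx through hERG after potassium depolarization seen as dye fluorescence rise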
# KCNQ1 inh: blocks the human KCNQ1 potassium channel. P51787. 310,000 tested, 1.3% active. B-score at 10 µM. CHO-K1 KCNQ1, FluxOR thallium flux fluorescence; stronger effect = higher value. AID 2642;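 active means compounds whose thallium flux B-score, printed positive for inhibition, exceeds three library SD while starting fluorescence stays within three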;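 further: channel opened by potassium depolarization with thallium stimulus after 20 min compound exposure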
# KCNK3 inh: human KCNK3 channel inhibition, primary screen; O14649; CHO-KCNK3 thallium flux, FluxOR fluorescence; stronger effect = lower value; B-score at 10 µM; 340,000 tested, 0.84% active; AID 602410;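 active means B-score under library mean minus 4 SD, starting fluorescence ratio at most library mean plus 5 SD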;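 further: more negative B-score means stronger inhibition of thallium flux through KCNK3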
# KCNK9 block: inhibitors of human KCNK9 two-pore domain potassium channel; B-score at 10 µM; HEK293 KCNK9, FluxOR thallium flux fluorescence; stronger effect = lower value; 310,000 tested, 1.2% active;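 active means ratio B-score over 3 SD below the library mean, with starting fluorescence within 5 SD of its mean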;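 further: negative B-score means less thallium flux so channel inhibition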
# KCNQ1 pot: human KCNQ1 channel potentiation or activation; B-score at 10 µM; P51787; 310,000 tested, 0.35% active; CHO-K1 KCNQ1, thallium flux FluxOR fluorescence; stronger effect = higher value;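 active means fluorescence ratio B-score, a plate-corrected score, at least three library SD, with initial intensity B-score within 5 SD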
#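 Medium – assay buffer, equal DMSO in all wells · Material – CHO-K1 cell line with stable KCNQ1 potassium channel expression · Signal – kinetic FluxOR thallium fluorescence, 10-s 1-Hz baseline, 110-s post-stimulus read · Compound – single concentration per compound, DMSO matched to controls · Schedule – 37 °C overnight plating, 90-min dark dye load, 20-min compound pretreatment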
# KCC2 mod: KCC2 (human) Cl- transport modulation; KCC2 cells, thallium flux FluoZin-2 fluorescence; Q9H2X9; 190,000 tested, 2.2% active; AID 1456; B-score of Tl+ flux slope (higher = more flux/activation; lower = inhibition) at 10 µM;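 active means thallium flux slope and its plate-corrected score both differing from the plate sample mean at a set confidence after two filtering rounds, in either direction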;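 further: slope of fluorescence scaled to starting intensity during 10 to 20 s after thallium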
# KCNK9 inh conf: human KCNK9 inhibitor confirmation. HEK293 KCNK9 cells, FluxOR thallium flux fluorescence. inhibition, % at 10 µM. AID 492992. 4,900 tested, 43% active. shares compounds with KCNK9 block;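 active means thallium signal inhibited by more than 5 SD of the compound-free buffer control wells, on both duplicate plates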;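 further: 0% = assay buffer control wells without compound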
# Kir21 sel: mouse Kir2.1 off-target activity of KCNK9 modulators; shares compounds with KCNK9 block; Kir2.1 cells, FluxOR thallium flux fluorescence; inhibition, % at 10 µM; 4,900 tested, 4% active;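 active means thallium signal drop more than 5 SD beyond the mean of the no-compound control wells, seen in both duplicate plates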;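 further: signal is fluorescence rise after thallium addition divided by baseline fluorescence; plate controls were assay buffer only for no effect and full block by chlorpromazine control for full effect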
# Target sequence (P35561 whole entry, looked up): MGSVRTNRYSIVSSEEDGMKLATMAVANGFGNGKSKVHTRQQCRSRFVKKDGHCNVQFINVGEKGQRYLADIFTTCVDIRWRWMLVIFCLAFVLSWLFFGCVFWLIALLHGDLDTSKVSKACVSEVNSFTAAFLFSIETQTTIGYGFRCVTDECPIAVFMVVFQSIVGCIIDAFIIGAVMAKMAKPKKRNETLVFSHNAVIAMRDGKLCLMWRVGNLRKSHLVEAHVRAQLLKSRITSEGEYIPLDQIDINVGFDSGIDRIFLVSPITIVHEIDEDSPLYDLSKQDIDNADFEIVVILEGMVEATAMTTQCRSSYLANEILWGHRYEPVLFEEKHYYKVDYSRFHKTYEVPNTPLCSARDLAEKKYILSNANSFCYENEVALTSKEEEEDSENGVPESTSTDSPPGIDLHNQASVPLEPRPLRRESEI
# HEK293 Tl ctr: second check of KCNK9 modulator effects in non-induced HEK293 cells; inhibition, % at 10 µM; FluxOR thallium flux; shares compounds with KCNK9 block; 4,900 tested, 40% active;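 active means thallium signal drop beyond 5 SD of the untreated control mean, on both duplicate plates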;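 further: plate controls were buffer only IC0 wells for no effect and SID17386958 at its maximal inhibitory level for full effect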
# Numbers without * were called inactive; i = inactive; / = no result given. Shown are actives, neighbours in structure and some others; about 4.1% of the full set was active somewhere.
SMILES,hERG protect,KCNQ1 inh,KCNK3 inh,KCNK9 block,KCNQ1 pot,KCC2 mod,KCNK9 inh conf,Kir21 sel,HEK293 Tl ctr
CC1c2cc3c(cc2CCN1C(=O)c1ccc(Cl)cc1)OCCCO3 (centres undefined),-7.5,i,i,-9.9*,i,/,56.5%*,i,29.0%*
Cn1cccc1C(=O)Nc1ccc(Cl)c(S(=O)(=O)N2CCCCC2)c1,/,/,i,/,/,/,/,/,/
O=C(c1ccccc1C(=O)N1CCN(c2ccccc2F)CC1)N1CCN(c2ccccc2F)CC1,-14.2,i,i,i,i,-0.473,/,/,/
Cc1ccc(OCC(=O)NNC(=O)C2CSC3(C)CCC(=O)N23)cc1C (centres undefined),/,/,i,/,/,/,/,/,/
O=C(CCl)NN1C(=O)NC(c2ccccc2)(c2ccccc2)C1=O,-0.8,i,i,i,i,/,/,/,/
c1ccc(COc2cccc(CN3CCN(c4ccccn4)CC3)c2)cc1,-20.4,i,i,-9.07*,i,/,35.0%*,i,27.0%*
O=C(Nc1ccccc1C(=O)Nc1ccncc1)c1ccccc1,-5.1,i,i,i,i,/,/,/,/
CCOC(=O)C(C)Sc1nc2c(c(-c3cccs3)c1C#N)CCC2 (centres undefined),0.5,i,i,i,i,-0.872,i,i,i
Cc1nc(-c2ccc(F)cc2)c(CC(=O)N(C)CC(=O)Nc2ccc(Br)cc2C)s1,-8.1,i,i,i,i,/,/,/,/
Cc1oc(-c2ccccc2Cl)nc1CN1CCCC1c1ccc(F)cc1 (centres undefined),-11.5,i,i,i,i,-0.00361,/,/,/
Nc1nc(Nc2cccc(C(F)(F)F)c2)nc(C(F)(F)F)n1,-5.5,i,i,-9.26*,i,-1.68,40.0%*,i,i
CCCn1c2ccccc2c2nc3ccccc3nc21,-0.6,i,i,i,i,0.169,/,/,/
COc1ccc2cc1Oc1ccc(cc1)C[C@H]1c3c(cc(OC)c4c3Oc3c(ccc5c3[C@H](C2)N(C)CC5)O4)CCN1C,/,/,i,/,/,/,/,/,/
O=C1N=c2ccc(Br)cc2=C1c1sc(=S)n(NS(=O)(=O)c2ccccc2)c1O,-8.5,i,i,i,i,-0.826,i,i,i
CCC(=O)N1CCN(c2ccccc2NC(=O)COc2cc(C)ccc2C(C)C)CC1,-4.9,i,i,-8.22*,i,-0.716,46.0%*,i,28.5%*
CCN(c1ccccc1)S(=O)(=O)c1cccc(C(=O)OCC(=O)Nc2ccc(NC(C)=O)cc2)c1,/,/,i,/,/,/,/,/,/
Cc1cc(NC(=O)CSc2nc(-c3ccc(Br)cc3)nc3c2c(=O)n(C)c(=O)n3C)no1,-11.5,i,i,i,i,/,/,/,/
COc1ccc(-n2nc(C(=O)NCC(=O)Nc3cccc(Cl)c3)c3ccccc3c2=O)cc1OC,-2.7,i,i,i,i,/,/,/,/
COc1ccc(C(=O)Nc2nc3cc4c(cc3s2)OCO4)c(OC)c1,-9.7,i,i,i,i,0.228,/,/,/
Cc1[nH][nH]c(=O)c1C(c1c(C)[nH][nH]c1=O)c1cn(Cc2ccccc2Cl)c2ccccc12,-14.1,i,i,i,i,-0.975,i,i,i
COc1ccc(CNC(=O)COC(=O)c2ccc(F)c(S(=O)(=O)N3CCCCC3)c2)cc1OC,-15.1,i,i,i,i,-1.44,/,/,/
O=C(CNC1CCCCC1)Nc1cccc([N+](=O)[O-])c1,-8.0,i,i,i,i,/,/,/,/
CCn1c(O)c(N=NC(=O)CNc2ccc(C)cc2)c2ccccc21,-6.5,i,i,i,i,1.62,/,/,/
CCOc1cc(N2CCOCC2)c(OCC)cc1NC(=O)CN1CCC(Cc2ccccc2)CC1,-4.0,i,i,i,i,-0.115,i,i,i
CN(C(=O)c1ccc(NC(=O)Cc2ccc(NC(=O)C3CCCN(C(=O)CCc4ccccc4)C3)cc2)cc1)C1CCCC1 (centres undefined),/,/,i,/,/,/,/,/,/
SMILES,hERG protect,KCNQ1 inh,KCNK3 inh,KCNK9 block,KCNQ1 pot,KCC2 mod,KCNK9 inh conf,Kir21 sel,HEK293 Tl ctr
COc1ccc(/C=C/c2nc3ccccc3n2Cc2ccccc2OC)cc1,-14.6,i,i,i,i,-0.545,/,/,/
O=c1[nH]nnc2c1cnn2-c1ccccc1,/,/,i,/,/,/,/,/,/
CCC(C)[C@H](NC(=O)C1CC(=O)N(c2ccc(OC)cc2)C1)C(=O)N1CCCCC1 (some centres undefined),-3.6,i,i,i,i,/,/,/,/
COc1cccc(CN(C)C(=O)CCN(c2ccccc2)S(=O)(=O)c2ccc(C)cc2)c1OC,-12.6,i,i,i,i,/,/,/,/
Cc1ccc(Sc2nnc(Cc3ccccc3)c3ccccc23)cc1,-8.2,i,i,-12.9*,i,/,70.0%*,i,41.5%*
CC(=O)Nc1ccccc1N(C)S(=O)(=O)c1ccc(C)cc1,-8.5,i,i,-8.27*,i,0.693,i,i,i
Cc1ccc(C2NNC(=O)C2NC(=O)c2ccccc2)cc1 (centres undefined),-3.6,i,i,i,i,-0.00806,/,/,/
COCCN(C(=O)c1ccc(OCC(C)C)cc1)c1c(N)n(Cc2ccccc2)c(=O)[nH]c1=O,-10.4,i,i,i,i,/,/,/,/
CCOC(=O)C1CCN(Cc2cc(C(C)(C)C)c(O)c(C(C)(C)C)c2)CC1,-11.1,i,i,i,i,-0.687,i,i,i
COc1cc(NC(=O)COc2ccc(-n3cnnn3)cc2)cc(OC)c1OC,/,/,i,/,/,/,/,/,/
O=C(OCCOc1cccc(Cl)c1)c1ccc(F)c(S(=O)(=O)N2CCOCC2)c1,/,/,i,/,/,/,/,/,/
CC(C)COc1ccc(CSCCNC(=S)Nc2ccccc2)cc1,-16.3,9*,i,i,i,-0.689,i,i,i
O=C(CN(Cc1ccco1)Cc1ccco1)Nc1cc(S(=O)(=O)N2CCCCC2)ccc1Cl,/,/,i,/,/,/,/,/,/
O=C(O)/C=C\c1ccccc1Oc1cccc(Cl)c1,-3.4,i,i,i,i,-2.6,/,/,/
O=C(O)CN1C(=O)C(=O)N(Cc2ccc(Cl)cc2Cl)C1=O,0.4,i,i,i,i,/,/,/,/
C[C@@H]1CN([C@@H](C)CO)C(=O)Cc2cc(NC(=O)Nc3ccc4c(c3)OCO4)ccc2O[C@@H]1CN(C)C(=O)NC1CCCCC1,/,/,i,/,/,/,/,/,/
Cc1ccc(S(=O)(=O)N(C)C)cc1NC(=S)NC(C)CCC(C)C (centres undefined),-3.5,i,i,i,i,0.081,/,/,/
